Bioassay records (PubChem BioAssay)
Most compounds without a hit are left out; they make up all but 2.5% or so of the library.
Glyco luc inh: N-linked glycosylation inhibition; D54 ERlucT glycosylation luciferase reporter, 24 h; percent of 100 nM tunicamycin response; reporter increase, % at 12.5 µM; 0.23% of 360,000 active;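 active = mean luciferase reporter signal, scaled so untreated is 0 and the glycosylation-blocking control 100, at or above a set limit in every replicate; inconclusive = mean reaches the limit but not every replicate does; inactive = mean below the limit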;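 note: luciferase carries N-glycosylation sites so blocking glycosylation raises the light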
AF4-AF9 inh: inhibitors of human MLL-AF4/AF9 interaction; AlphaScreen, biotin-AF4 peptide binding to FLAG-AF9; 0.47% of 350,000 active; AID 651704; P42568; inhibition, % at 10 µM;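 active = every replicate reaching a set inhibition limit, whatever the replicate mean, cut at about 25% in these data; inconclusive = mean inhibition reaches that limit but some replicates miss it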
Target sequence (P42568 whole entry, looked up): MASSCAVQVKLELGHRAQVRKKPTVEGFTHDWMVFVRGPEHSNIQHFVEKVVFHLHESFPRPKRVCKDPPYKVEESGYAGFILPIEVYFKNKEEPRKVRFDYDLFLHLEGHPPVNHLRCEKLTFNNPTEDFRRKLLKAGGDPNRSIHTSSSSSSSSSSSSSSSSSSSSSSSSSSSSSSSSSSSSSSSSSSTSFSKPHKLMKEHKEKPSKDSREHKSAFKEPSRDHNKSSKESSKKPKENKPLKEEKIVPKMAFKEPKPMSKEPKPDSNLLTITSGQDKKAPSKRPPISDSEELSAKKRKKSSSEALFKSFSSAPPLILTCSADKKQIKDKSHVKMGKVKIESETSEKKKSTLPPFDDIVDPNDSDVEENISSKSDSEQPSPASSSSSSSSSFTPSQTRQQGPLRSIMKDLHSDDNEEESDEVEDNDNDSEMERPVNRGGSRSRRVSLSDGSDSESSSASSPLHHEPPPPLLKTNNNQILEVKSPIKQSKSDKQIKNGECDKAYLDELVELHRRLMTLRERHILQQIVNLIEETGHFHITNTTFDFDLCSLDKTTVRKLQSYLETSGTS
EWS-Fli block: EWS/Fli transcriptional activity inhibition; A673 NR0B1-luciferase reporter, viability-normalised; inhibition, % at 12.6 µM; AID 651661; 0.67% of 350,000 active;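 active = mean inhibition of at least 50% after viability correction, with every replicate also passing that limit; inconclusive = mean reaches 50% but only one of two replicates passes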;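 note: firefly luciferase signal divided by Alamar Blue viability fluorescence both relative to DMSO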
PAX8 inh HTS: PAX8 transcriptional activity inhibition | 1.2% of 360,000 active | inhibition, % at 12.6 µM | RMG-I TPO-luciferase reporter, SteadyGlo, 24 h | AID 652154;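 active = mean replicate inhibition at least 60% with every replicate also reaching 60%; inconclusive = only one of the two criteria is met; inactive = mean below 60% and not all replicates reaching 60%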;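 note: luciferase light reporting Pax8 driven TPO promoter activity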
FN deposit inh: fibronectin deposition inhibition; AID 743247; 0.086% of 350,000 active; AH1F fibroblasts, Alexa488-fibronectin deposition fluorescence, overnight; inhibition, % at 12.6 µM;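 active = mean inhibition across replicates of 30% or more, regardless of how many single replicates reach that level; inconclusive = mean under 30% yet at least half of replicates reach 30%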
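Test system: AH1F fibroblast monolayer depositing Alexa488-labelled fibronectin into matrix. Input: 10000 cells per well. Technique: fluorescence, ex 485 nm, em 525 nm. Buffer or medium: DMEM plus 2% serum, read in PBS. Timing: 1 h cell adhesion before compound, then overnight fibronectin incubation. Compound: single dose, pinned. Read-out basis: inhibition from reduced deposited-fibronectin fluorescence.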
HIV Env fusion: inhibitors of HIV Env-mediated cell fusion; HeLa-JRFL Env/CEM21 cell fusion, luciferase; inhibition, % at 12.3 µM; 1.1% of 360,000 active;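 active = mean replicate inhibition score of at least 50 and every replicate individually at or above 50; inconclusive = only one of the two criteria met; inactive = mean below 50 and not all replicates reaching 50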
Hits are given with their value; - = inactive; ? = inconclusive; . = no result given; ! = not active in a repeat; [ ] = remark or other dose.

SMILES	Glyco luc inh	AF4-AF9 inh	EWS-Fli block	PAX8 inh HTS	FN deposit inh	HIV Env fusion
CCOC(=O)c1ccccc1-n1c(C)cc(C2N=C(N)Nc3nc4ccccc4n32)c1C (stereo not drawn)	-	25.5	-	.	.	.
C=C1C(=O)[C@]23C[C@H]1CC[C@H]2[C@]1(C)[C@@H](O)CC[C@@](C)(C(=O)O)[C@H]1C[C@@H]3O	-	-	-	?	.	-
COC(=O)C1=C(C)N(Cc2ccccc2)C(=NCc2cccc(C(F)(F)F)c2)N[C@H]1c1cccc(F)c1	-	-	-	-	-	-
COc1ccccc1-n1cnc2cc(NCc3ccccn3)ccc21	-	.	.	.	-	-
C[C@H]1CN([C@@H](C)CO)C(=O)Cc2cc(N(C)C)ccc2O[C@H]1CN(C)CC1CC1	.	-	-	-	-	59[16.7 µM]
CCOc1ccccc1CNS(=O)(=O)c1ccc(-c2cnc(C3CC3)o2)cc1	-	-	59.0	-	-	-
Cc1noc(C)c1S(=O)(=O)Nc1ccc2c(c1)C(=O)N([C@@H](C)CO)C[C@@H](C)[C@H](CN(C)Cc1ccc(Cl)c(Cl)c1)OCCCC[C@@H](C)O2	.	-	-	69	.	-
Cc1noc(C)c1NC(=O)Nc1ccc2c(c1)C(=O)N([C@H](C)CO)C[C@H](C)[C@@H](CN(C)C(=O)Nc1cccc3ccccc13)OCCCC[C@H](C)O2	.	.	-	-	-	-
CCCNC(=O)C[C@@H]1C[C@H]2c3cc(NC(=O)CC4CC4)ccc3O[C@H]2[C@H](CO)O1	.	-	-	.	-	.
O=C(Nc1cccc(F)c1)c1cc(S(=O)(=O)N2CCC(C(=O)O)CC2)ccc1F	-	.	.	.	.	77
CO[C@H]1CN(C)C(=O)c2cc(NC(=O)Nc3cc(Cl)cc(Cl)c3)ccc2OC[C@H](C)NC[C@H]1C	.	.	-	.	32.2!	.
O=C(O)c1ccc(N=N/C(=N\Nc2ccc(C(=O)O)cc2)c2ccccc2)cc1	-	-	-	-	-	-
O=C(C[C@@H]1C[C@@H]2c3cc(NC(=O)Cc4ccncc4)ccc3O[C@@H]2[C@H](CO)O1)NCc1ccc2c(c1)OCO2	.	-	-	-	.	-
COc1ccc(/C(C)=N\NC(=O)c2ccc3c(c2)OCO3)cc1OC	.	-	-	-	-	-
CCN(CC)CCNc1nc2cc(OC)c(OC)cc2c2nc(-c3ccccc3)nn12	71.1	.	.	-	-	-
Cc1cccc(S(=O)(=O)N2CC[C@@H]3[C@@H](CO)Nc4ccc(C#Cc5cccnc5)cc4[C@@H]32)c1	.	-	-	.	-	.
CC[C@H](C)[C@H](NC(N)=O)C(=O)Nc1ccc(NC(C)=O)cc1	-	96	-	-	-	-
CN(C)C(=O)c1cccc(-c2ccccc2[C@H]2[C@@H](C#N)N(C(=O)C3CCCC3)[C@H]2CO)c1	.	-	-	.	-	.
CCOC(=O)C1=C(C(=O)OCC)C2N(Cc3ccc(Br)cc3)c3ccccc3[C@@]23C[C@@H](C(=O)OC)N(S(=O)(=O)c2cccs2)C3=N1 (stereo partly drawn)	.	-	-	-	-	59
CN(C(=O)CSc1nc(O)cc(=O)n1-c1ccccc1F)c1ccccc1	-	-	.	-	-	65
Cc1cc(S(=O)(=O)c2ccc([N+](=O)[O-])cn2)ccc1Br	-	-	-	86	-	-
CO[C@H]1CN(C)C(=O)c2ccc(NC(=O)Nc3ccc(Cl)c(Cl)c3)cc2OC[C@H](C)NC[C@@H]1C	.	-	69.3	-	30.9!	-
NC(=O)[C@H]1CC2(CC(c3cccc(NC(=O)CC(c4ccccc4)c4ccccc4)c3)=NO2)CN1C(=O)c1ccccc1C(=O)c1ccccc1 (stereo partly drawn)	-	-	-	?	-	-
C[C@H]1CCCCO[C@@H](CN(C)S(=O)(=O)c2ccc(Cl)cc2)[C@@H](C)CN([C@@H](C)CO)C(=O)c2cc(NC(=O)CCC(F)(F)F)ccc2O1	.	-	-	73	-	-
COc1cc(/C=N/NC(=O)c2ccc(NS(=O)(=O)c3cccs3)cc2)cc(OC)c1O	-	-	-	-	-	.
SMILES	Glyco luc inh	AF4-AF9 inh	EWS-Fli block	PAX8 inh HTS	FN deposit inh	HIV Env fusion
COc1ccc(-c2n(Cc3ccccc3)c3ccccc3[n+]2Cc2ccccc2)cc1	-	-	-	89	-	70
CCN(CC)CCN1C(=O)C(O)=C(C(C)=O)C1c1ccccc1[N+](=O)[O-] (stereo not drawn)	-	-	-	-	-	-
O=C(CSc1nnc(-c2cccnc2)s1)Nc1ccnc2ccccc12	-	.	.	-	-	55
CN(C)CCCNC(=O)C[C@@H]1CC[C@@H](NS(=O)(=O)c2ccc(F)cc2)[C@@H](CO)O1	.	-	-	-	.	-
CCOC(=O)/C=C1\Nc2ccccc2SC1=O	-	.	.	-	-	113
CCOC(=O)C1=C(C)Nc2nc3ccccc3n2C1c1ccc(O)cc1 (stereo not drawn)	-	-	-	-	-	-
O=C(C[C@@H]1C[C@@H]2c3cc(NC(=O)C4CCOCC4)ccc3O[C@@H]2[C@H](CO)O1)NCCc1ccccc1	.	-	-	-	-	63[16.7 µM]
C[C@@H]1CN([C@@H](C)CO)C(=O)Cc2cc(NS(=O)(=O)c3ccc(Cl)cc3)ccc2O[C@H]1CN(C)Cc1ccc(-c2ccccc2)cc1	.	.	-	69	.	-
O=C(Cn1ncc(Cl)c(Cl)c1=O)NC(=O)NC1CCCCC1	-	-	62.2	91.4	-	61.4
COc1ccc(-c2csc3ncnc(Sc4nnnn4C)c23)cc1	-	-	-	101	-	-
CCc1ccc(-c2cc(C(=O)N/N=C/c3c[nH]c4ccccc34)[nH]n2)cc1	-	-	-	-	-	-
Cc1cccc(OCCC(=O)Nc2ccc(C)c(S(=O)(=O)N3CCOCC3)c2)c1	-	-	-	-	-	.
COc1ccccc1C=CC(=O)C=Cc1ccccc1OC	-	-	-	-	-	-
COc1cccc(/C=C2\SC(=S)N(CCCC(=O)Nc3cc(C)on3)C2=O)c1	-	-	-	.	-	.
O=C(Nc1ccc(N2CCN(C(=O)c3ccccc3)CC2)cc1)c1ccc2c(c1)OCCO2	-	-	-	-	-	.
C[C@@H]1CN([C@@H](C)CO)C(=O)Cc2cc(NS(=O)(=O)c3ccc(F)cc3)ccc2O[C@H]1CN(C)C	.	-	-	-	.	-
CCOC(=O)c1ccc2[nH]c3c(c2c1)CCCCC3=O	-	-	-	.	.	.
CC(C)(C)c1ccc(-c2cc(NC(=O)Cc3c[nH]c4ccccc34)ccc2Nc2cccnc2)cc1	.	.	-	-	-	74
CC(C)CC#Cc1ccc2c(c1)O[C@@H](CN(C)C(=O)Cc1cccnc1)[C@@H](C)CN([C@H](C)CO)S2(=O)=O	.	-	-	-	-	-
C[C@@H]1CCCCO[C@H](CN(C)C(=O)Nc2cccc3ccccc23)[C@H](C)CN([C@@H](C)CO)C(=O)c2cc(NC(=O)Cc3ccccc3)ccc2O1	.	-	-	-	.	-
Cc1ccc(-c2c[n+](Cc3ccc(Cl)c(Cl)c3)c3n2CCC3)cc1	-	.	.	80	-	-
COc1ccc(C(=O)/C(C#N)=N/Nc2cccc([N+](=O)[O-])c2)cc1	-	-	62.0	-	-	-
CCc1ccc(CNC(=O)CC2C(=O)NCCN2Cc2ccccc2F)nc1 (stereo not drawn)	-	-	-	-	-	56
CC(NCC(O)COc1ccc2ccccc2c1)c1ccccc1 (stereo not drawn)	-	-	-	-	-	65
CC(C)(C)c1ccc(C(=O)NNC(=O)c2cccc(Br)c2)cc1	203	.	.	.	-	-
